PG9 Ab binder: PG9 antibody binding by small molecule; TR-FRET gp120-PG9 antibody binding; inhibition, % at 6.7 µM; 360,000 compounds, 0.43% hits; AID 624416; in the data active = inhibition above about 8.5%
NR1D1 modulator: modulators of human Rev-erb alpha DNA binding | 370,000 compounds, 0.79% hits | P20393 | Rev-erbα–FITC-DNA binding, fluorescence polarization, 90 min | activity, % at 10 µM | AID 1259318;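 active = activity above about 14%, limit read from the data; passing the limit was not always enough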;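 also: 0% = DMSO wells with 35 nM protein and 100% = DMSO wells with 750 nM protein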
NR2E3 ag-1: agonists of human NR2E3 nuclear receptor. Q9Y5X4. CHO-S Gal4-NCOR/VP16-NR2E3 two-hybrid, luciferase. inhibition of corepressor binding, % at 3.98 µM. 360,000 compounds, 0.35% hits;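 active = inhibition above the mean of all tested compounds plus 3 SD, cut at about 70% in these data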;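 also: 0% = DMSO with NR2E3 transfected cells and 100% = cells lacking NR2E3 construct; higher means lower luciferase signal from less NR2E3 corepressor binding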
Target sequence (Q9Y5X4 whole entry, looked up, the tested form may be a part): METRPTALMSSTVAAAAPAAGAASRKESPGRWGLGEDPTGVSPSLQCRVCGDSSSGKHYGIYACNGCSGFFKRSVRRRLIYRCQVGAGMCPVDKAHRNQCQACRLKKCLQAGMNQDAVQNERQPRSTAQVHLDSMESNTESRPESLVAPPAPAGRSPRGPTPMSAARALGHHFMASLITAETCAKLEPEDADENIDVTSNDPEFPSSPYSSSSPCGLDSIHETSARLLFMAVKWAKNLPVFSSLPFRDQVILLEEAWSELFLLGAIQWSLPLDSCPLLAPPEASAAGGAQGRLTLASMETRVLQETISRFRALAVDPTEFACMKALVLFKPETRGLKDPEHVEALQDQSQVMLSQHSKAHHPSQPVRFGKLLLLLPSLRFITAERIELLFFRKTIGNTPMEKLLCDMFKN
NR2E3 ag-2: agonists of human nuclear receptor NR2E3; GST-NR2E3/biotin-RetCOR TR-FRET, 1536-well; inhibition of corepressor binding, % at 4.78 µM; 320,000 compounds, 0.12% hits; AID 2300;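 active = percent inhibition above the cutoff of mean plus 3 SD of all tested compounds, set per screening campaign, cut at about 20% in these data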;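 also: 0% = DMSO wells and 100% = biotin wells as full block of FRET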
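Assay system: NR2E3–RetCOR corepressor complex. Quantity: 1.35 nM GST-NR2E3. Buffer or medium: pH 7.5 Tris-based buffer. Reagent: biotinylated RetCOR corepressor at 7 nM final. Schedule: 5 h at 4 °C. Detection: TR-FRET, emission read at 617 and 671 nm. Replicates: one well per compound, singlicate testing.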
NR2E3 ag conf: NR2E3 agonism confirmed in two-hybrid assay; shares compounds with NR2E3 ag-1; CHO-S mammalian two-hybrid NR2E3-NCOR, luciferase luminescence; inhibition, % at 3.98 µM; 2,300 compounds, 51% hits;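 active = average inhibition above a cutoff equal to the mean inhibition of all tested compounds plus one SD, cut at about 70% in these data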;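 also: 0% = DMSO in NR2E3 cells and 100% = DMSO in cells lacking NR2E3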
GAL4-VP16 luc: counter-screen for NR2E3 agonists: GAL4-VP16 reporter inhibitors. shares compounds with NR2E3 ag-1. CHO-S GAL4-VP16 luciferase reporter, luminescence. inhibition, % at 3.98 µM. 2,300 compounds, 29% hits. AID 624379;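 active = mean inhibition above a cutoff equal to the average over all tested compounds plus one standard deviation, cut at about 70% in these data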;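 also: luciferase from a UAS reporter driven by GAL4-VP16 transactivation; 0% = DMSO with VP16-transfected cells and 100% = DMSO with cells lacking VP16; higher means less reporter light so more repression of VP16 activity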
The depositor's hits bear a star; x = no result shown. Shown are actives, neighbours in structure and some others; about 1.4% of the full set was active somewhere.

SMILES	PG9 Ab binder	NR1D1 modulator	NR2E3 ag-1	NR2E3 ag-2	NR2E3 ag conf	GAL4-VP16 luc
O=C(Cn1cnc2sc(-c3ccccc3)cc2c1=O)NCc1ccccc1	-1	-8	-49	-2	x	x
CC(=O)Nc1ccc(S(=O)(=O)NCCSCc2cccc(Cl)c2)cc1	-2	9	-10	-4	x	x
CCC(=O)O[C@@H]1CC(=O)O[C@H](C)C/C=C/C=C/[C@H](O)[C@H](C)C[C@H](CC=O)[C@H](O[C@@H]2O[C@H](C)[C@@H](O[C@H]3C[C@@](C)(O)[C@@H](OC(=O)CC)[C@H](C)O3)[C@H](N(C)C)[C@H]2O)[C@H]1OC	x	0	x	x	x	x
CCCCNC(=O)C1C(c2ccc(OC)cc2)=Nc2ccccc2N1C(=O)c1cccnc1 (stereo not drawn)	-1	12	x	x	x	x
CC(C)c1cc(C(=O)NC2CCCc3c2cnn3-c2ccccc2F)no1 (stereo not drawn)	2	-1	60	0	47	52
CCOC(=O)[C@@]12CCCC=C1N(CCc1ccc(Cl)cc1)C(=O)[C@H]2CC(=O)N1CCC(c2ccccc2)CC1	x	14	x	x	x	x
CCCC(CC)Sc1nc2c([nH]1)c(=S)n(C)c(=O)n2C (stereo not drawn)	-1	-4	78*	x	22	-11
CSC(=Nc1ccccc1)N=C(SCc1ccccc1)N(C)C	2	-1	86*	x	87*	53
CCCCN(C(C)=O)c1ccc2c(c1)C1CC2CCN1C(=O)OCc1ccccc1 (stereo not drawn)	0	-1	68	x	91*	69
C[C@@H]1CN([C@@H](C)CO)C(=O)CCCn2nncc2CO[C@@H]1CN(C)C(=O)CCC(F)(F)F	-1	-7	-14	x	x	x
O=c1cc(C(F)(F)F)nc(SCc2cccc3ccccc23)[nH]1	-2	-1	100*	-1	98*	84*
CC(Oc1ccc(Br)cc1)c1nc2c3ccccc3nc(=S)n2[nH]1 (stereo not drawn)	-2	8	83*	-1	89*	41
Cc1cc(C(=O)COc2cccnc2[N+](=O)[O-])c(C)n1-c1ccccc1F	1	-4	50	-3	58	35
CC(COc1ccc([N+](=O)[O-])cc1Cl)CN1CCC(C(O)(c2ccccc2)c2ccccc2)CC1 (stereo not drawn)	x	-1	x	x	x	x
Cc1sc2ncnc(NCC(O)c3ccccc3)c2c1C (stereo not drawn)	1	-7	75*	2	71*	51
COc1ccc(S[C@]2(C(=O)N3CCN(c4ncccn4)CC3)CC(=O)N(S(=O)(=O)c3ccc(F)cc3)[C@@H]2c2ccc(OC)cc2)cc1	x	3	x	x	x	x
O=C(NCc1cccc(C(F)(F)F)c1)c1csc([C@@H]2C[C@H](O)[C@@H](CO)O2)n1	-1	4	-6	x	x	x
Cc1ccc2c(c1)C(CS(=O)(=O)NCCc1ccccc1)NC2 (stereo not drawn)	x	3	x	x	x	x
Cc1ccc(C)c(NS(=O)(=O)c2ccc(-c3coc(C)n3)cc2)c1	1	-1	19	2	x	x
NCCOc1ccccc1-c1ccccc1	0	3	18	-1	x	x
CC(c1nc2ccccc2[nH]1)n1c(=O)c(-c2cccnc2)nc2ccccc21 (stereo not drawn)	1	2	x	x	x	x
COc1ccc(-c2cc(-c3n[nH]c(=S)n3-c3cccc4ccccc34)[nH]n2)cc1	-1	-6	42	4	x	x
CCOC(=O)N1CCN(C(=O)C[C@H]2C[C@@]3(C(=O)OC)C(=C[C@H](C(C)C)O[C@@H]3C3CC3)N(Cc3ccco3)C2=O)CC1	x	-3	x	x	x	x
O=C1C(Nc2ccc(O)cc2)=C/C(=N/S(=O)(=O)c2cccs2)c2ccccc21	-15	-5	103*	x	100*	99*
Cc1ccc2c(c1C)-c1c(ccc(C)c1C)C(=O)C2=O	4	2	60	x	48	24
SMILES	PG9 Ab binder	NR1D1 modulator	NR2E3 ag-1	NR2E3 ag-2	NR2E3 ag conf	GAL4-VP16 luc
CC(C)OC(=O)c1ccc(NC(=O)c2cccc(-n3cnnn3)c2)cc1	-1	0	4	3	x	x
CCCCOCCCNC(=O)C[C@H]1C[C@@]2(C(=O)OC)C(=C[C@H](C3CCCC3)O[C@@H]2C)N(CCc2ccc(OC)c(OC)c2)C1=O	x	2	x	x	x	x
Cc1ccc2nc(C(F)(F)F)c(C#N)c(N)c2c1	1	6	75*	6	59	26
O=c1[nH]cnc2c1nnn2C1OC(CO)C(O)C1O (stereo not drawn)	-1	11	49	x	-40	26
CCCCC(C)Sc1nc2c([nH]1)c(=S)n(C)c(=O)n2C (stereo not drawn)	-1	15	87*	x	87*	61
Cc1sc2nc(SCC(=O)NCCO)n(-c3ccccc3)c(=O)c2c1C	-1	0	-3	-1	x	x
COc1ccccc1-n1cnnc1SCC(=O)Nc1cc(C(C)(C)C)nn1-c1ccccc1	1	1	12	2	x	x
C=C(C(=O)c1ccccc1)C(NC(C)(C)C)c1ccccc1 (stereo not drawn)	1	-1	92*	x	78*	29
CCCN1CCS(=O)(=O)N(Cc2cn(Cc3ccc(C)cc3)nn2)C(C(=O)OC)C1 (stereo not drawn)	x	-3	x	x	x	x
O=S(=O)(c1cccs1)N1CCN(CCOc2ccc(Cl)cc2)CC1	-1	1	-3	3	x	x
Cc1ccnc(NC(=O)CSc2cc(=O)n(C)c3ccccc23)c1	-1	0	67	-2	89*	20
Cc1ccc(-n2c(SCC(=O)Nc3ccc(S(=O)(=O)Nc4cc(C)nc(C)n4)cc3)nnc2-c2cccs2)cc1	x	-5	x	x	x	x
COC(=O)[C@]12C[C@H](CC(=O)NCCCCc3ccccc3)C(=O)N(Cc3cccc4ccccc34)C1=C[C@H](C(C)C)O[C@@H]2C1CC1	x	5	x	x	x	x
Cc1cc(=O)[nH]c(N/N=C/c2c(C)nn(-c3ccc(F)cc3)c2Cl)n1	-2	6	-7	5	x	x
CC(=O)N1CC(C)Sc2ccc(S(=O)(=O)NCCc3cccc(C)c3)cc21 (stereo not drawn)	-2	0	79*	1	77*	70
Clc1ccc(-n2ncc3c(N4CCCCCC4)ncnc32)cc1	1	-5	86*	10	83*	48
COc1cc(SC)ccc1C(=O)Nc1nc2ccccc2[nH]1	3	16	110*	6	95*	91*
O=C(NC1CCCC1)C1(C(=O)C2CC2)CC(c2ccccn2)=NO1 (stereo not drawn)	x	-2	x	x	x	x
CCCN1C(=O)c2[nH]nc(-c3ccccc3)c2C1c1ccc(C)cc1 (stereo not drawn)	-1	-6	x	x	x	x
CC(C)(C)OC(=O)N1Cc2ccccc2C[C@H]1C(=O)NCC(=O)Nc1ccc2c(c1)OCCO2	-2	7	59	-2	27	8
CC1Cc2ccccc2N1C(=O)CSc1ncccn1 (stereo not drawn)	1	-3	-4	4	x	x
Cc1cc(C(=O)NC2CCCc3c2cnn3-c2ccc(C)c(C)c2)no1 (stereo not drawn)	-1	1	20	-2	x	x
COc1ccc(NC(=O)c2cccs2)cn1	-2	-1	-16	1	x	x
